Assay results collected from several papers.
Protocols differ between the studies behind these lines.
Target: Inhibitor of nuclear factor kappa-B kinase subunit alpha (CHUK, Homo sapiens, UniProt O15111)
Sequence (O15111 1-745, as in one of the studies): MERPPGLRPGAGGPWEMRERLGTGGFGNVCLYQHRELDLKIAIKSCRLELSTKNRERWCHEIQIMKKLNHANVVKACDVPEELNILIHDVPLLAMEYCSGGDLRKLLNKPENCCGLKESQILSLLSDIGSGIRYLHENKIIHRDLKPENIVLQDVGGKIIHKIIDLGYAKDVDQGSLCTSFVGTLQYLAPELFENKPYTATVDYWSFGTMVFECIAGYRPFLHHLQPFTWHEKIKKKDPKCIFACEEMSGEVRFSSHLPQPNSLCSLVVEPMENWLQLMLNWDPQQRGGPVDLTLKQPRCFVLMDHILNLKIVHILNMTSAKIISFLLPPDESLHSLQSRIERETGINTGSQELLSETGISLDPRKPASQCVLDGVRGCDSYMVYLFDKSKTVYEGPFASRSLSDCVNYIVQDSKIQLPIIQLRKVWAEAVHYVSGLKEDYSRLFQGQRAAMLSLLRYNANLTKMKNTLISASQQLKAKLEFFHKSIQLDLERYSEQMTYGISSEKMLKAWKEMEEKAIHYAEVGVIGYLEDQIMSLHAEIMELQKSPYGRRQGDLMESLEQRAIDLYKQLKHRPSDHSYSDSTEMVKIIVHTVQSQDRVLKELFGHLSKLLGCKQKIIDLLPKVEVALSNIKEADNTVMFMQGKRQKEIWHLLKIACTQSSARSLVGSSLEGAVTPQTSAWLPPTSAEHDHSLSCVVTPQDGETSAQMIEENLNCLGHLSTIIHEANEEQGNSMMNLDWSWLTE

CCCOc1ccc([C@@H]2[C@@H](C(=O)O)[C@H](c3ccc4c(c3)OCO4)CN2CC(=O)Nc2c(CC)cccc2CC)cc1  remaining binding (cell-free assay; competition with immobilised ligand; 1 µM): 86%
Cc1cnc(Nc2ccc(C(=O)N3CCC(N4CCCC4)CC3)cc2)nc1-c1cc2ccccc2s1  remaining binding (binding; competition with immobilised ligand; 1 µM): 1.3%
COc1cc(-c2cn(C3CCc4ccccc4N(CC(F)(F)F)C3=O)nn2)ccc1-n1ccc(C)n1 (stereo not shown)  remaining binding (cell-free assay; competition with immobilised ligand; 1 µM): 98%
CN(c1nccc(-c2cnn3ncccc23)n1)C1CC1  remaining binding (binding; 1 µM): 100%
O=C(Nc1c[nH]nc1C(=O)NC1CCNCC1)c1cc(F)cc(F)c1  remaining binding (binding; competition with immobilised ligand; 1 µM): 100%
CN(C)c1nccc(-c2cnc3ncccn23)n1  remaining binding (binding; 1 µM): 71%
Cc1nccc(COC(=O)N2C[C@@H]3[C@@H](CNC(=O)c4ccc5[nH]nnc5c4)[C@@H]3C2)n1  remaining binding (cell-free assay; competition with immobilised ligand; 1 µM): 100%
Nc1ncc2c(n1)-c1c([nH]c3ccc(C#CC4CC4)cc13)CCCC2  remaining binding (binding; competition with immobilised ligand; 1 µM): 98%
O=C(NCCCN1CCOCC1)c1ccc(Nc2ncc(Cl)c(-c3ccc(Cl)s3)n2)cc1  remaining binding (binding; competition with immobilised ligand; 1 µM): 51%
C[C@@H]1CCN(c2nccc(-c3cnn4ncccc34)n2)C1  remaining binding (binding; 1 µM): 81%
O=C(Nc1cnc(Oc2ccc(F)cc2)nc1)N1CCc2ncccc2[C@@H]1c1ccc(F)cc1  remaining binding (cell-free assay; competition with immobilised ligand; 1 µM): 100%
COc1cnc(Nc2cccc(S(N)(=O)=O)c2)nc1N1CCN(c2ccccc2)CC1  remaining binding (binding; competition with immobilised ligand; 1 µM): 89%
N[C@@H]1CCN(c2nccc(-c3cnn4ncccc34)n2)C1  remaining binding (binding; 1 µM): 100%
C=CC(=O)N1CCC(C(=O)NCC(=O)N2CCN(c3nc(-c4cnc(N)nc4C(F)F)nc(N4CCOCC4)n3)CC2)CC1  remaining binding (binding; competition with immobilised ligand; 1 µM): 71%
CS(=O)(=O)c1cc(C2(NC(=O)c3cncc4c3cnn4-c3ccc(F)cc3)CC2)ccn1  remaining binding (cell-free assay; competition with immobilised ligand; 1 µM): 100%
CCN1CCN(Cc2ccc(C(=O)Nc3ccc(C)c(Oc4ccc5c(c4)CC(=O)N5)c3)cc2C(F)(F)F)CC1  remaining binding (binding; competition with immobilised ligand; 1 µM): 74%
CN(C)c1ncc(F)c(-c2cnn3ncccc23)n1  remaining binding (binding; 1 µM): 70%
COc1ncc2cc3ccccc3nc2c1C#N  remaining binding (cell-free assay; competition with immobilised ligand; 5 µM): 98%
O=C(Nc1ccc(Oc2ccc(F)cc2)cc1)N1CCc2ncccc2[C@H]1c1ccc(F)cc1  remaining binding (cell-free assay; competition with immobilised ligand; 1 µM): 100%
COc1cnc(Nc2cccc(S(N)(=O)=O)c2)nc1N1CCN(c2ccccc2)C(=O)C1  remaining binding (binding; competition with immobilised ligand; 1 µM): 91%
C[C@@H]1CN(c2ccc3ncc(-c4ccc5[nH]nc(C6CC6)c5c4)n3n2)C[C@H](C)O1  remaining binding (binding; competition with immobilised ligand; 50 nM): 86%
CN(C)c1nccc(-c2cnn3ncccc23)n1  remaining binding (binding; 1 µM): 81%
CC1=C(C#N)C(c2ccc3c(c2)c(NC(=O)c2ccccc2C)nn3C)C(C#N)=C(C)N1  remaining binding (cell-free assay; competition with immobilised ligand; 1 µM): 77%
CC1CCCN1c1nccc(-c2cnn3ncccc23)n1 (stereo not shown)  remaining binding (binding; 1 µM): 86%
O=C(c1ccc(Nc2ncc(Cl)c(-c3cc4ccccc4s3)n2)cc1)N1CCC(N2CCCC2)CC1  remaining binding (binding; competition with immobilised ligand; 1 µM): 0.8%
